Measured values as given in ChEMBL document CHEMBL4622944 (Bioorg Med Chem Lett, 2020).
Blank lines part the entries; values can stand above or below the compound they belong to.

What was measured:
A549 = test: Antiproliferative activity against human A549 cells assessed as reduction in cell viability by MTT assay; type: functional, cell-based
PC-3 = test: Antiproliferative activity against human PC3 cells assessed as reduction in cell viability by MTT assay; type: functional, cell-based
HCT-116 [1] = test: Antiproliferative activity against human HCT116 cells assessed as reduction in cell viability by MTT assay; type: functional, cell-based
HCT-116 [2] = test: Induction of cell cycle arrest in human HCT116 cells assessed as S phase at 9 uM incubated for 24 hrs by annexin V and propidium iodide staining based flow cytometry analysis (reference value: 16.08 %); type: functional
Outline: (§1)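 HCT116 cells treated 24 h at 0.33, 1.0 or 9.0 µM alongside a non-treated control. Cells were fixed, stained with Annexin-V and propidium iodide, and DNA content was measured by flow cytometry. Percentages of cells in G1, S and G2 phases were quantified.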

HCT-116 [3] = test: Induction of apoptosis in human HCT116 cells assessed as viable cells at 9 uM incubated for 24 hrs by annexin V FITC and propidium iodide staining based flow cytometry analysis (reference value: 80.9 %); type: functional; details: HCT-116, 24 h, read-out: Activity
HCT-116 [4] = test: Induction of cell cycle arrest in human HCT116 cells assessed as G1 phase at 0.33 uM incubated for 24 hrs by annexin V and propidium iodide staining based flow cytometry analysis (reference value: 61.81 %); type: functional; outline: as §1
HCT-116 [5] = test: Induction of apoptosis in human HCT116 cells incubated for 24 hrs by annexin V FITC and propidium iodide staining based flow cytometry analysis; type: functional, cell-based
HCT-116 [6] = test: Induction of apoptosis in human HCT116 cells assessed as viable cells at 3 uM incubated for 24 hrs by annexin V FITC and propidium iodide staining based flow cytometry analysis (reference value: 80.9 %); type: functional; details: HCT-116, 24 h, read-out: Activity
HCT-116 [7] = test: Induction of apoptosis in human HCT116 cells assessed as necrotic cells at 1 uM incubated for 24 hrs by annexin V FITC and propidium iodide staining based flow cytometry analysis (reference value: 0.2 %); type: functional
HCT-116 [8] = test: Induction of apoptosis in human HCT116 cells assessed as total apoptotic cells at 9 uM incubated for 24 hrs by annexin V FITC and propidium iodide staining based flow cytometry analysis (reference value: 18.9%); type: functional
HCT-116 [9] = test: Induction of cell cycle arrest in human HCT116 cells assessed as S phase at 0.33 uM incubated for 24 hrs by annexin V and propidium iodide staining based flow cytometry analysis (reference value: 16.08 %); type: functional; outline: as §1
HCT-116 [10] = test: Induction of cell cycle arrest in human HCT116 cells assessed as G2 phase at 0.33 uM incubated for 24 hrs by annexin V and propidium iodide staining based flow cytometry analysis (reference value: 22.11 %); type: functional; outline: as §1
HCT-116 [11] = test: Induction of cell cycle arrest in human HCT116 cells assessed as G2 phase at 1 uM incubated for 24 hrs by annexin V and propidium iodide staining based flow cytometry analysis (reference value: 22.11 %); type: functional; outline: as §1
HCT-116 [12] = test: Induction of apoptosis in human HCT116 cells assessed as necrotic cells at 3 uM incubated for 24 hrs by annexin V FITC and propidium iodide staining based flow cytometry analysis (reference value: 0.2 %); type: functional
HCT-116 [13] = test: Induction of apoptosis in human HCT116 cells assessed as late apoptotic cells at 9 uM incubated for 24 hrs by annexin V FITC and propidium iodide staining based flow cytometry analysis (reference value: 11 %); type: functional
HCT-116 [14] = test: Induction of cell cycle arrest in human HCT116 cells assessed as S phase at 1 uM incubated for 24 hrs by annexin V and propidium iodide staining based flow cytometry analysis (reference value: 16.08 %); type: functional; outline: as §1
HCT-116 [15] = test: Induction of apoptosis in human HCT116 cells assessed as early apoptotic cells at 1 uM incubated for 24 hrs by annexin V FITC and propidium iodide staining based flow cytometry analysis (reference value: 7.9%); type: functional
HCT-116 [16] = test: Induction of cell cycle arrest in human HCT116 cells assessed as G1 phase at 1 uM incubated for 24 hrs by annexin V and propidium iodide staining based flow cytometry analysis (reference value: 61.81 %); type: functional; outline: as §1
HCT-116 [17] = test: Induction of apoptosis in human HCT116 cells assessed as late apoptotic cells at 1 uM incubated for 24 hrs by annexin V FITC and propidium iodide staining based flow cytometry analysis (reference value: 11 %); type: functional
HCT-116 [18] = test: Inhibition of cell migration in human HCT116 cells assessed as inhibition of wound healing rate measured upto 48 hrs by phase contrast microscopy; type: functional, cell-based
Outline: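 Wound-healing scratch assay in HCT116 monolayers treated at 0.3 and 3 µM versus blank control. Phase-contrast images were taken at 0, 24 and 48 h, and the wound-healing rate was assessed.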

HCT-116 [19] = test: Induction of apoptosis in human HCT116 cells assessed as early apoptotic cells at 3 uM incubated for 24 hrs by annexin V FITC and propidium iodide staining based flow cytometry analysis (reference value: 7.9 %); type: functional
HCT-116 [20] = test: Induction of cell cycle arrest in human HCT116 cells assessed as G2 phase at 9 uM incubated for 24 hrs by annexin V and propidium iodide staining based flow cytometry analysis (reference value: 22.11 %); type: functional; outline: as §1
HCT-116 [21] = test: Induction of apoptosis in human HCT116 cells assessed as necrotic cells at 9 uM incubated for 24 hrs by annexin V FITC and propidium iodide staining based flow cytometry analysis (reference value: 0.2 %); type: functional
HCT-116 [22] = test: Induction of apoptosis in human HCT116 cells assessed as viable cells at 1 uM incubated for 24 hrs by annexin V FITC and propidium iodide staining based flow cytometry analysis (reference value: 80.9 %); type: functional; details: HCT-116, 24 h, read-out: Activity
HCT-116 [23] = test: Induction of cell cycle arrest in human HCT116 cells assessed as G1 phase at 9 uM incubated for 24 hrs by annexin V and propidium iodide staining based flow cytometry analysis (reference value: 61.81 %); type: functional; outline: as §1
HCT-116 [24] = test: Induction of apoptosis in human HCT116 cells assessed as early apoptotic cells at 9 uM incubated for 24 hrs by annexin V FITC and propidium iodide staining based flow cytometry analysis (reference value: 7.9 %); type: functional
HCT-116 [25] = test: Induction of apoptosis in human HCT116 cells assessed as late apoptotic cells at 3 uM incubated for 24 hrs by annexin V FITC and propidium iodide staining based flow cytometry analysis (reference value: 11 %); type: functional

SMILES: Cn1c(=O)c(=O)n(C2CCCC2)c2nc(N/N=C/c3cccc(Cl)c3Cl)ncc21
IC50 (A549): 39.1 µM | IC50 (PC-3): 17.2 µM | IC50 (HCT-116 [1]): 26.4 µM

SMILES: CSc1ccc(/C=N/Nc2ncc3c(n2)n(C2CCCC2)c(=O)c(=O)n3C)cc1
IC50 (A549): 14.1 µM | IC50 (PC-3): 21 µM | IC50 (HCT-116 [1]): 9.01 µM

SMILES: COc1cccc(/C=N/Nc2ncc3c(n2)n(C2CCCC2)c(=O)c(=O)n3C)c1
IC50 (A549): 27.4 µM | IC50 (PC-3): 20.7 µM | IC50 (HCT-116 [1]): 45.8 µM

SMILES: Cn1c(=O)c(=O)n(C2CCCC2)c2nc(N/N=C/c3cc([N+](=O)[O-])ccc3Cl)ncc21
IC50 (A549): 8.78 µM | IC50 (PC-3): 9.26 µM | IC50 (HCT-116 [1]): 5.61 µM

SMILES: Cn1c(=O)c(=O)n(C2CCCC2)c2nc(N/N=C/c3ccccc3Cl)ncc21
IC50 (A549): 9.86 µM | IC50 (PC-3): 16.3 µM | IC50 (HCT-116 [1]): 14 µM

SMILES: Cn1c(=O)c(=O)n(C2CCCC2)c2nc(N/N=C/c3ccc(O)c(Br)c3)ncc21
IC50 (A549): 12.8 µM | IC50 (PC-3): 11.6 µM | IC50 (HCT-116 [1]): 17.7 µM

SMILES: COc1ccc(/C=N/Nc2ncc3c(n2)n(C2CCCC2)c(=O)c(=O)n3C)cc1
IC50 (A549): > 100 µM | IC50 (PC-3): 26.2 µM | IC50 (HCT-116 [1]): 36.1 µM

SMILES: Cn1c(=O)c(=O)n(C2CCCC2)c2nc(N/N=C/c3ccc(F)c(Cl)c3)ncc21
IC50 (A549): 9.41 µM | IC50 (PC-3): 8.55 µM | IC50 (HCT-116 [1]): 9.02 µM

SMILES: Cc1cccc(/C=N/Nc2ncc3c(n2)n(C2CCCC2)c(=O)c(=O)n3C)c1
IC50 (A549): 34.5 µM | IC50 (PC-3): 53.6 µM | IC50 (HCT-116 [1]): > 100 µM

Further compounds by falling IC50 (A549), results first:

IC50 (A549): 18.3 µM | IC50 (PC-3): 17.5 µM | IC50 (HCT-116 [1]): 22.9 µM
SMILES: COc1cc(/C=N/Nc2ncc3c(n2)n(C2CCCC2)c(=O)c(=O)n3C)cc(OC)c1OC

IC50 (A549): 12.9 µM | IC50 (PC-3): 7.18 µM | IC50 (HCT-116 [1]): 6.15 µM
SMILES: Cn1c(=O)c(=O)n(C2CCCC2)c2nc(N/N=C/c3ccc(OC(F)(F)F)cc3)ncc21

IC50 (A549): 12.3 µM | IC50 (PC-3): 20.3 µM | IC50 (HCT-116 [1]): 15.2 µM
SMILES: Cn1c(=O)c(=O)n(C2CCCC2)c2nc(N/N=C/c3cccc([N+](=O)[O-])c3)ncc21

IC50 (A549): 11 µM | IC50 (PC-3): 15.2 µM | IC50 (HCT-116 [1]): 13.8 µM
SMILES: Cn1c(=O)c(=O)n(C2CCCC2)c2nc(N/N=C/c3ccc(F)cc3Cl)ncc21

IC50 (A549): 3.23 µM | IC50 (PC-3): 8.2 µM | IC50 (HCT-116 [1]): 4.36 µM
SMILES: Cn1c(=O)c(=O)n(C2CCCC2)c2nc(N/N=C/c3cc(C(F)(F)F)cc(C(F)(F)F)c3)ncc21
Activity (HCT-116 [2]): 11.41% | viability at 9 µM (HCT-116 [3]): 61.3% | Activity (HCT-116 [4]): 62.69% | Activity (HCT-116 [5]): Dose-dependent effect | viability at 3 µM (HCT-116 [6]): 77.4% | Activity (HCT-116 [7]): 0.5% | Activity (HCT-116 [8]): 38.3% | Activity (HCT-116 [9]): 20% | Activity (HCT-116 [10]): 17.31% | Activity (HCT-116 [11]): 17.98% | Activity (HCT-116 [12]): 0.2% | Activity (HCT-116 [13]): 18% | Activity (HCT-116 [14]): 16.56% | Activity (HCT-116 [15]): 10.3% | Activity (HCT-116 [16]): 65.46% | Activity (HCT-116 [17]): 11.1% | inhibition (HCT-116 [18]): Dose-dependent effect | Activity (HCT-116 [19]): 10.2% | Activity (HCT-116 [20]): 21.39% | Activity (HCT-116 [21]): 0.4% | viability at 1 µM (HCT-116 [22]): 78.1% | Activity (HCT-116 [23]): 67.2% | Activity (HCT-116 [24]): 20.3% | Activity (HCT-116 [25]): 12.2%
